Experimental data: ChEMBL document CHEMBL4699498 (J Med Chem, 2020)
Active and inactive are the calls of the source. The rule behind the calls is not given here.

Test system: not listed separately
Assay: Acute toxicity in Balb/c mouse xenografted with SW-620 cells assessed as mean weight loss at 50 mg/kg, po qd administered for 5 days measured on day 6 relative to control
Assay type: organism-based
Conditions: in vivo, 144 h, time 6 day

Compound	Activity [%]
Cn1nnc2c(C(N)=O)ncn2c1=O [TEMOZOLOMIDE]	9

Target: T1, Protein cereblon/Poly [ADP-ribose] polymerase 1 (Homo sapiens, UniProt P09874+Q96SW2)
Assay: Protac activity at CRBN/PARP1 in human MDA-MB-436 cells assessed as reduction in PARP1 protein level at 0.01 to 10 uM incubated for 12 hrs by western blot analysis
Assay type: cell-based
Conditions: dose microM 0.01-10, time 12.0 hrs
Method in brief: (§1)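 MDA-MB-436 or SW620 cells dosed at 1, 10, 100, 1000 nM and 10 µM for 12 h; PARP1 assessed by western blot of RIPA lysates (20-30 µg protein), β-tubulin as loading control.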

T1 sequence (P09874 2-1014 limits assumed): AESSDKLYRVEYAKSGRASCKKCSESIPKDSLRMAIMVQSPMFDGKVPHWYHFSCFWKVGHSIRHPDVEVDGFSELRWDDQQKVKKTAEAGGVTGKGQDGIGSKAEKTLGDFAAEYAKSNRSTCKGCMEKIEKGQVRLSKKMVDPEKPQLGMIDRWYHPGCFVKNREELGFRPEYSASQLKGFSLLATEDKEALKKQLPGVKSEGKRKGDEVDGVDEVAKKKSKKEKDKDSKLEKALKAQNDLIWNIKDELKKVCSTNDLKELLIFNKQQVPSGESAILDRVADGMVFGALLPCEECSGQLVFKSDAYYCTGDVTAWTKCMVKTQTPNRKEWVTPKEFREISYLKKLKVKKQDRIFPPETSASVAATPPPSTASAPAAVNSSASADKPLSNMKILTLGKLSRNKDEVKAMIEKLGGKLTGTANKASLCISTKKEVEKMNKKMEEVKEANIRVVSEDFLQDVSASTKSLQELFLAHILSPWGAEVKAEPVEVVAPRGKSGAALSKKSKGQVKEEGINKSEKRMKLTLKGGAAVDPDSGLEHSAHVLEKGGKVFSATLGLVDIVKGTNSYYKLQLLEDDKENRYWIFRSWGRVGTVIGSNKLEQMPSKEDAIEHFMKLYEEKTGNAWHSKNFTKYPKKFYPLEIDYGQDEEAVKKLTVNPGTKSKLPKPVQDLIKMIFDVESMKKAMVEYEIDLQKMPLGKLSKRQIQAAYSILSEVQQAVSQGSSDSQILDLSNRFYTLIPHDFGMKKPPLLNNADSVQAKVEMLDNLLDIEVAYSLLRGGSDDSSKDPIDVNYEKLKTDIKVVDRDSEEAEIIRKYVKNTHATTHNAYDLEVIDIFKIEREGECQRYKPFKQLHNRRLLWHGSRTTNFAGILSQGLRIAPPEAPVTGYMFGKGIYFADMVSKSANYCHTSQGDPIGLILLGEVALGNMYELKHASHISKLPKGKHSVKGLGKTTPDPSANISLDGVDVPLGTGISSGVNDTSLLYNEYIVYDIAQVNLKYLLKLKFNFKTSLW
T1 sequence (Q96SW2 whole entry partner): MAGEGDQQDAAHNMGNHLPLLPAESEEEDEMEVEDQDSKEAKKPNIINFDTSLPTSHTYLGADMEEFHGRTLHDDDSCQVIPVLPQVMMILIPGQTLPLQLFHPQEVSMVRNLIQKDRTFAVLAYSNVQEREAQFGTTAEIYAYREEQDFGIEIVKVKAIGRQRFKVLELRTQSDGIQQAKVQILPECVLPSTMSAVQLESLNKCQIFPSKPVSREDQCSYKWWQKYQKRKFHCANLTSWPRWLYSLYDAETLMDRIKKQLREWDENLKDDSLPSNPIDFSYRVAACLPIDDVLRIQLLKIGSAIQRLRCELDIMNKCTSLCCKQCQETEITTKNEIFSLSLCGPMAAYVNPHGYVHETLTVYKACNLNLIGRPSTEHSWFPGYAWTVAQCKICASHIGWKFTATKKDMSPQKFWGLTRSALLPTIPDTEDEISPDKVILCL

Activity	Compound
Active	CN(CCOCCOCCOCCOCCOCCOCCNc1cccc2c1C(=O)N(C1CCC(=O)NC1=O)C2=O)Cc1ccc(-c2[nH]c3cc(F)cc4c3c2CCNC4=O)cc1 (stereo not drawn)

Target: T1, Protein cereblon/Poly [ADP-ribose] polymerase 1
Assay: Protac activity at CRBN/PARP1 in human MDA-MB-436 cells assessed as induction of PARP1 degradation at 10 nM incubated for 24 hrs by Western blot analysis relative to control
Assay type: cell-based
Conditions: not given
Method in brief: (§2)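 MDA-MB-436 cells (RPMI-1640, 10% FBS) seeded 24 h, then exposed to compound at 1, 10, 100 and 1000 nM for 24 h. Lysates in RIPA with protease inhibitors, 20-30 µg protein by SDS-PAGE, PARP1 immunoblot with β-tubulin loading control; PARP1/β-tubulin ratio normalized to DMSO control set at 100.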

Activity [%]	Compound
70	O=C(CCCCCCCCCCC(=O)N1CCN(C(=O)c2cc(Cc3n[nH]c(=O)c4ccccc34)ccc2F)CC1)NCCCCNc1cccc2c1C(=O)N(C1CCC(=O)NC1=O)C2=O (stereo not drawn)

Target: T1, Protein cereblon/Poly [ADP-ribose] polymerase 1
Assay: Protac activity at CRBN/PARP1 in human MDA-MB-436 cells assessed as induction of PARP1 degradation at 1 uM incubated for 24 hrs by Western blot analysis relative to control
Assay type: cell-based
Conditions: not given
Method in brief: as §2

Activity [%]	Compound
45	O=C(CCCCCCCCCCC(=O)N1CCN(C(=O)c2cc(Cc3n[nH]c(=O)c4ccccc34)ccc2F)CC1)NCCCCNc1cccc2c1C(=O)N(C1CCC(=O)NC1=O)C2=O (stereo not drawn)

Target: T1, Protein cereblon/Poly [ADP-ribose] polymerase 1
Assay: Protac activity at CRBN/PARP1 in human MDA-MB-436 cells assessed as induction of PARP1 degradation at 100 nM incubated for 24 hrs by Western blot analysis relative to control
Assay type: cell-based
Conditions: not given
Method in brief: as §2

Activity [%]	Compound
90.5	O=C(CCCCCCCCCCC(=O)N1CCN(C(=O)c2cc(Cc3n[nH]c(=O)c4ccccc34)ccc2F)CC1)NCCCCNc1cccc2c1C(=O)N(C1CCC(=O)NC1=O)C2=O (stereo not drawn)

Target: T1, Protein cereblon/Poly [ADP-ribose] polymerase 1
Assay: Protac activity at CRBN/PARP1 in human Capan1 cells assessed as induction of PARP1 degradation at 1 to 1000 nM incubated for 24 hrs by Western blot analysis
Assay type: cell-based
Conditions: CAPAN-1, dose nM 1-1000, time 24.0 hrs
Method in brief: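 Capan-1 cells were treated 24 h (1-1000 nM, or a wider dose range for DC50). Lysis was in RIPA buffer with protease inhibitors, and 20-30 μg protein was blotted. PARP1 was normalized to β-tubulin and to DMSO control, quantified by densitometry. DC50 came from two independent experiments.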

Activity	Compound
inactive	CN1C(=O)CCC(N2C(=O)c3cccc(NCCNC(=O)CCCCCCCCCCC(=O)N4CCN(C(=O)c5cc(Cc6n[nH]c(=O)c7ccccc67)ccc5F)CC4)c3C2=O)C1=O (stereo not drawn)

Test system: SW-620
Assay: Antitumor activity against SW-620 cells xenografted in Balb/c mouse assessed as tumor growth suppression at 50 mg/kg, po administered once daily for 5 days
Assay type: functional, organism-based
Conditions: time 5.0 day
Method in brief: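 Male BALB/c nude mice carried SW620 xenografts (6×10^6 cells s.c.), randomized at ~150 mm³ (6 per group). TMZ 50 mg/kg was given orally once daily on days 0-4, 45 min after the partner drug. Partners were 5 or 10 mg/kg intraperitoneally or 10 mg/kg by oral gavage, daily for 5 days. Vehicle was 5% DMSO/20% PEG400/10% Cremophor EL/65% saline. Tumor volume and body weight were recorded 2-3 times weekly.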

Compound	Activity
Cn1nnc2c(C(N)=O)ncn2c1=O [TEMOZOLOMIDE]	Active

Target: von Hippel-Lindau disease tumor suppressor/Poly [ADP-ribose] polymerase 1 (Homo sapiens) (UniProt P09874+P40337)
Assay: Protac activity at VHL/PARP1 in human MDA-MB-436 cells assessed as reduction in PARP1 protein level at 1 uM incubated for 24 hrs by western blot analysis
Assay type: cell-based
Conditions: not given

von Hippel-Lindau disease tumor suppressor/Poly [ADP-ribose] polymerase 1 (Homo sapiens), sequence (P09874 whole entry, looked up): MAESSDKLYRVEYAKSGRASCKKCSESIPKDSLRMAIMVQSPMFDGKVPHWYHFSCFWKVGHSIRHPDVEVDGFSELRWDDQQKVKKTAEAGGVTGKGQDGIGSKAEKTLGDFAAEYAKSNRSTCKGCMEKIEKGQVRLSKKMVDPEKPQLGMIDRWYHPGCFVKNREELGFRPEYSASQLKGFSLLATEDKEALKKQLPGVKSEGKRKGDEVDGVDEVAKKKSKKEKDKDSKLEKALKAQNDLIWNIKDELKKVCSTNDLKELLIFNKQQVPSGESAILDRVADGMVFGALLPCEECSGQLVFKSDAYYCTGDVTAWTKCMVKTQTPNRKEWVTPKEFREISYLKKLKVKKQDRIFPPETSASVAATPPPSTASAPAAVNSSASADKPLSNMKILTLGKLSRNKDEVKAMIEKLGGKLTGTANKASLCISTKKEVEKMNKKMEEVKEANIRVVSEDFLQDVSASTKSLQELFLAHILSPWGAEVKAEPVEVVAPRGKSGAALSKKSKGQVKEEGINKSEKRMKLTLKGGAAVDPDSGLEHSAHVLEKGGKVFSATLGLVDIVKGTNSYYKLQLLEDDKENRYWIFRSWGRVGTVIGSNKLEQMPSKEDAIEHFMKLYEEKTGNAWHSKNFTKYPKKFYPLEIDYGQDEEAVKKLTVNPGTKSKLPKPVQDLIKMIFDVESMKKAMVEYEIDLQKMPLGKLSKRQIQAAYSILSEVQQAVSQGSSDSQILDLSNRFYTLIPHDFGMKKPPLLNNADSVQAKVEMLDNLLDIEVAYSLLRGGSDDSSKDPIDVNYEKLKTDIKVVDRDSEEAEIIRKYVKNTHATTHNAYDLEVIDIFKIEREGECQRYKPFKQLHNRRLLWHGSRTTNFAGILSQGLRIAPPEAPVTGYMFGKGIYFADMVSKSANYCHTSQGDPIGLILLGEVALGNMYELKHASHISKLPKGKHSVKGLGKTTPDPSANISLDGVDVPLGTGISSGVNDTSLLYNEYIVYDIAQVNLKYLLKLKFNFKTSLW
von Hippel-Lindau disease tumor suppressor/Poly [ADP-ribose] polymerase 1 (Homo sapiens), sequence (P40337 whole entry, looked up): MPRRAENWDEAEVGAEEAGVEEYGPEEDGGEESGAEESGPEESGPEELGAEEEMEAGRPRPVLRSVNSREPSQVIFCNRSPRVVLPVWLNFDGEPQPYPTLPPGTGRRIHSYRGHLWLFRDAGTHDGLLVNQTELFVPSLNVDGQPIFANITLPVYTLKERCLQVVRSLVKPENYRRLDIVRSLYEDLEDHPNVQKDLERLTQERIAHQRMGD

Activity	Compound
inactive	Cc1ncsc1-c1ccc(CNC(=O)[C@@H]2C[C@@H](O)CN2C(=O)[C@@H](NC(=O)CCCNC(=O)CCCCCCCCCCC(=O)N2CCN(C(=O)c3cc(Cc4n[nH]c(=O)c5ccccc45)ccc3F)CC2)C(C)(C)C)cc1
inactive	Cc1ncsc1-c1ccc(CNC(=O)[C@@H]2C[C@@H](O)CN2C(=O)[C@@H](NC(=O)CCCCCCCCCCC(=O)N2CCN(C(=O)c3cc(Cc4n[nH]c(=O)c5ccccc45)ccc3F)CC2)C(C)(C)C)cc1
inactive	Cc1ncsc1-c1ccc(CNC(=O)[C@@H]2C[C@@H](O)CN2C(=O)[C@@H](NC(=O)CNC(=O)CCCCCCCCCCC(=O)N2CCN(C(=O)c3cc(Cc4n[nH]c(=O)c5ccccc45)ccc3F)CC2)C(C)(C)C)cc1

Target: Poly [ADP-ribose] polymerase 1 (Homo sapiens, UniProt P09874)
Assay: Inhibition of recombinant human C-terminal His-tagged PARP1 expressed in Sf9 insect cells preincubated for 20 mins in presence of activated DNA followed by […] addition and further incubated for 2 hrs by chemiluminescence assay
Conditions: not given

Poly [ADP-ribose] polymerase 1, sequence (P09874 whole entry): as the sequence (P09874 whole entry, looked up) above

IC50 [nM]	Compound
2.64	CN1C(=O)CCC(N2C(=O)c3cccc(NCCNC(=O)CCCCCCCCCCC(=O)N4CCN(C(=O)c5cc(Cc6n[nH]c(=O)c7ccccc67)ccc5F)CC4)c3C2=O)C1=O (stereo not drawn)

Target: T1, Protein cereblon/Poly [ADP-ribose] polymerase 1
Assay: Protac activity at CRBN/PARP1 in human SW620 cells assessed as reduction in PARP1 protein level at 0.01 to 10 uM incubated for 12 hrs by western blot analysis
Assay type: cell-based
Conditions: SW-620, dose microM 0.01-10, time 12.0 hrs
Method in brief: as §1

Activity	Compound
Active	CN(CCOCCOCCOCCOCCOCCOCCNc1cccc2c1C(=O)N(C1CCC(=O)NC1=O)C2=O)Cc1ccc(-c2[nH]c3cc(F)cc4c3c2CCNC4=O)cc1 (stereo not drawn)

Test system: CAPAN-1
Assay: Antiproliferative activity against human CAPAN-1 cells assessed as cell growth inhibition incubated for 13 days by CCK-8 assay
Assay type: functional, cell-based
Conditions: CAPAN-1, 312 h
Method in brief: (§3)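 Cells were sub-cultured at least twice and seeded for 24 h before dosing. Compounds came from 10 mM DMSO stocks, given as 10 points of 3-fold serial dilution starting at 10-20 μM. Incubation was about 7 days (Capan-1 13 days) at 37 °C, 5% CO2. Read-out was CCK-8 absorbance at 450 nm, as % growth versus DMSO wells (duplicate wells). IC50 was fitted by nonlinear regression; three independent experiments.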

Compound	IC50 [nM]
O=C(CCCCCCCCCCC(=O)N1CCN(C(=O)c2cc(Cc3n[nH]c(=O)c4ccccc34)ccc2F)CC1)NCCCCNc1cccc2c1C(=O)N(C1CCC(=O)NC1=O)C2=O (stereo not drawn)	131
Cc1ncsc1-c1ccc(CNC(=O)[C@@H]2C[C@@H](O)CN2C(=O)[C@@H](NC(=O)CCCNC(=O)CCCCCCCCCCC(=O)N2CCN(C(=O)c3cc(Cc4n[nH]c(=O)c5ccccc45)ccc3F)CC2)C(C)(C)C)cc1	870
Cc1ncsc1-c1ccc(CNC(=O)[C@@H]2C[C@@H](O)CN2C(=O)[C@@H](NC(=O)CCCCCCCCCCC(=O)N2CCN(C(=O)c3cc(Cc4n[nH]c(=O)c5ccccc45)ccc3F)CC2)C(C)(C)C)cc1	87
Cc1ncsc1-c1ccc(CNC(=O)[C@@H]2C[C@@H](O)CN2C(=O)[C@@H](NC(=O)CNC(=O)CCCCCCCCCCC(=O)N2CCN(C(=O)c3cc(Cc4n[nH]c(=O)c5ccccc45)ccc3F)CC2)C(C)(C)C)cc1	1600
CN(CCOCCOCCOCCOCCOCCOCCNc1cccc2c1C(=O)N(C1CCC(=O)NC1=O)C2=O)Cc1ccc(-c2[nH]c3cc(F)cc4c3c2CCNC4=O)cc1 (stereo not drawn)	950

Test system: MDA-MB-436
Assay: Antiproliferative activity against human MDA-MB-436 cells assessed as cell growth inhibition incubated for 7 days by CCK-8 assay
Assay type: functional, cell-based
Conditions: MDA-MB-436, 168 h
Method in brief: as §3

Compound	IC50 [nM]
Cc1ncsc1-c1ccc(CNC(=O)[C@@H]2C[C@@H](O)CN2C(=O)[C@@H](NC(=O)CNC(=O)CCCCCCCCCCC(=O)N2CCN(C(=O)c3cc(Cc4n[nH]c(=O)c5ccccc45)ccc3F)CC2)C(C)(C)C)cc1	1200
CN(CCOCCOCCOCCOCCOCCOCCNc1cccc2c1C(=O)N(C1CCC(=O)NC1=O)C2=O)Cc1ccc(-c2[nH]c3cc(F)cc4c3c2CCNC4=O)cc1 (stereo not drawn)	710

The next lines start with the values.

IC50 [nM]	Compound
680	Cc1ncsc1-c1ccc(CNC(=O)[C@@H]2C[C@@H](O)CN2C(=O)[C@@H](NC(=O)CCCNC(=O)CCCCCCCCCCC(=O)N2CCN(C(=O)c3cc(Cc4n[nH]c(=O)c5ccccc45)ccc3F)CC2)C(C)(C)C)cc1
54	Cc1ncsc1-c1ccc(CNC(=O)[C@@H]2C[C@@H](O)CN2C(=O)[C@@H](NC(=O)CCCCCCCCCCC(=O)N2CCN(C(=O)c3cc(Cc4n[nH]c(=O)c5ccccc45)ccc3F)CC2)C(C)(C)C)cc1
39	O=C(CCCCCCCCCCC(=O)N1CCN(C(=O)c2cc(Cc3n[nH]c(=O)c4ccccc34)ccc2F)CC1)NCCCCNc1cccc2c1C(=O)N(C1CCC(=O)NC1=O)C2=O (stereo not drawn)

Target: T1, Protein cereblon/Poly [ADP-ribose] polymerase 1
Assay: Protac activity at CRBN/PARP1 in human MDA-MB-436 cells assessed as induction of PARP1 degradation at 1 to 1000 nM incubated for 24 hrs by Western blot analysis
Assay type: cell-based
Conditions: dose nM 1-1000, time 24.0 hrs
Method in brief: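 PARP1 immunoblot of MDA-MB-436 lysates after 24 h exposure at 1, 10, 100 and 1000 nM; RIPA lysis, 20-30 µg protein per lane, β-tubulin as loading control, band density normalized to DMSO control.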

Activity	Compound
inactive	CN1C(=O)CCC(N2C(=O)c3cccc(NCCNC(=O)CCCCCCCCCCC(=O)N4CCN(C(=O)c5cc(Cc6n[nH]c(=O)c7ccccc67)ccc5F)CC4)c3C2=O)C1=O (stereo not drawn)
